Source: PubChem (Sanford-Burnham Center for Chemical Genomics)
DNMT1 block = DNMT1 (human) enzyme inhibition; P26358; DNMT1 molecular beacon, Hinp1I cleavage, fluorescence; inhibition (reported as % activation of signal), % at 10 µM; actives 0.83% (n = 360,000); AID 588458; in the data active = inhibition above about 50%
Scp1 inh = blocks human Scp-1 phosphatase activity; Q9GZU7; Recombinant Scp1, phosphopeptide, malachite green phosphate absorbance; inhibition, % at 20 µM; actives 0.88% (n = 340,000);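 active = inhibition above about 50% at 20 µM, limit read from the data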
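Test system – truncated SCP-1 phosphatase (76-261aa) · Reagent – Phosphorylated 17-residue peptide substrate · Incubation – 45 min room-temperature reaction, 5 min colour, 30 min stabiliser · Detection – colorimetric phosphate reagent with accelerator and stabiliser, absorbance at 630 nm · Measure – % inhibition at 20 µM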
LMPTP block = blocks human LMPTP phosphatase | recombinant LMPTP-A, OMFP fluorogenic substrate, fluorescence intensity | AID 651560 | actives 0.22% (n = 360,000) | inhibition, % at 20 µM;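 active = compounds that cut the enzyme signal by at least half of the control window in the single-dose screen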
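Assay system: LMPTP-A phosphatase enzyme | Input: 0.625 nM enzyme | Also added: Fluorogenic phosphatase substrate OMFP at 400 µM final | Compound dosing: One test concentration per compound, 20 µM, with 3% DMSO overall | Schedule: 50 min enzyme reaction at room temperature, protected from light | Signal: Fluorescence intensity | Benchmarks: no-enzyme and uninhibited controls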
STEP inh = blocks human striatal-enriched tyrosine phosphatase. recombinant STEP, OMFP fluorogenic substrate, fluorescence. inhibition, % at 20 µM. actives 0.25% (n = 360,000). P54829;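 active = inhibition at 20 µM, scaled per plate between control wells, above about 37%, limit read from the data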
Target sequence (P54829 whole entry, looked up): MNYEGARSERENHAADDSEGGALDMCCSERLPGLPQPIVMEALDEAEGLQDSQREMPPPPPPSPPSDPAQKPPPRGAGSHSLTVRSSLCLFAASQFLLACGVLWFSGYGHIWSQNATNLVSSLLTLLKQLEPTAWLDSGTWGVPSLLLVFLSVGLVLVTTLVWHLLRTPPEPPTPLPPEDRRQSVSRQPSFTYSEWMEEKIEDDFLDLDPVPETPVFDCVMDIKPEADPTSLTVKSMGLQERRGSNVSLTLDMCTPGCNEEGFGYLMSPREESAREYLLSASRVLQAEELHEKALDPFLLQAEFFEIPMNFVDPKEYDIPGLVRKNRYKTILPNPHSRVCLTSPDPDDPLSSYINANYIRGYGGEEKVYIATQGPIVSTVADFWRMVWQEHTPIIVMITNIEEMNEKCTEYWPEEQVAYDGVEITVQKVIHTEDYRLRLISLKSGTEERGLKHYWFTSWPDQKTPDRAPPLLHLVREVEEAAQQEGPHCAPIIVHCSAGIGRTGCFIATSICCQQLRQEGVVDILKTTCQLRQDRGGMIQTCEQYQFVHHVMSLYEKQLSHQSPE
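Material: STEP (striatal-enriched tyrosine phosphatase) enzyme, cell-free | Medium: 50 mM Bis-Tris pH 6.0 with 2.5 mM DTT and 0.005% Tween 20 | Read-out: Percent inhibition scaled to no-enzyme and uninhibited-enzyme controls, plate-pattern corrected | Signal: Fluorescence read at 480 nm ex / 540 nm em | Times: 20 min reaction, room temperature, in the dark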
Rpn11 inh = Rpn11 (human) deubiquitinase inhibition; O00487; human 26S proteasome, Ub4-pepOG fluorescence polarization; 20S core pre-blocked with epoxomicin; AID 588493; actives 0.59% (n = 360,000); inhibition, % at 20 µM;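 active = inhibition at 20 µM, scaled to each plate's controls, above about 33%, limit read from the data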
Numbers stand for hits; . = inactive; / = not tested or not shown; + = active, no number. Shown are actives, neighbours in structure and some others; about 2% of the full set was active somewhere.

SMILES	DNMT1 block	Scp1 inh	LMPTP block	STEP inh	Rpn11 inh
COc1ccc(N=C2S/C(=C\c3ccc(OCC(=O)O)cc3)C(=O)N2CCc2c[nH]c3ccccc23)cc1	.	.	.	96	.
CCN(CC)c1ccc(/C=C2/C(=O)ON=C2C)cc1	.	.	.	.	/
COCCCNC(=O)C1CC(=O)N(Cc2ccc(OC)cc2)C1 (stereo unspecified)	.	.	.	.	.
CCn1c(CNC(=O)COc2ccc(C(C)C)cc2)nnc1SCC(=O)Nc1ccc(F)cc1	.	.	.	.	.
Cc1ccc(-c2nc(N)s[n+]2-c2ccccc2)cc1	.	88.4	.	.	.
O=C(Cc1cccc(NC(=O)C2CCCN(C(=O)C3CCCCC3)C2)c1)Nc1ccc(C(=O)N2CCCCC2)cc1 (stereo unspecified)	.	.	.	.	.
O=C1NC(c2cccc3ccccc23)Nc2ccccc21 (stereo unspecified)	.	.	.	.	.
O=C(/C=C/Nc1ccc(S(=O)(=O)Nc2ncccn2)cc1)c1ccc(Cl)c(Cl)c1	.	.	.	.	53.6
Cc1ccccc1Nc1cc2ccccc2c(=O)[nH]1	83.7	.	.	.	.
COC(=O)c1ccc([C@H]2CC(=O)O2)cc1	.	.	.	.	.
Cc1ccc(-c2csc(N3CCN(S(=O)(=O)c4ccc5c(c4)NC(=O)CO5)CC3)n2)cc1	.	.	.	.	.
C/C=C/C=C\C(=O)Nc1cccc(C2=NOC3(C2)C[C@H](C(N)=O)N(C(=O)CC#N)C3)c1 (stereo partly specified)	.	67.1	.	.	.
O=c1c2cc(F)ccc2sn1-c1ccccc1	.	91.6	.	.	.
N#C/C(=C\c1ccc(-c2ccc(C(=O)O)cc2)o1)C(=O)Nc1ccc(F)cc1	.	69.2	.	.	.
CCCOc1ccc(C(=O)NC(=S)N2CCN(c3ncc4c(=O)c(C(=O)O)cn(CC)c4n3)CC2)cc1	.	/	70	.	.
Cc1ccc(-c2nn3c(C)nnc3s2)cc1NC(=O)c1ccc(-c2ccc(Cl)cc2Cl)o1	66	.	.	93	+
CCOC(=O)Cc1csc(N/N=C\c2ccc(N(C)C)cc2)n1	.	.	.	.	.
Cc1ccc(-n2sc3ccccc3c2=O)cc1S(=O)(=O)N1CCCCC1	.	96.8	.	.	.
O=C(Nc1ccc(-c2nc3ccc(NC(=O)c4cccs4)cc3[nH]2)cc1)c1cccs1	.	.	.	41.6	.
O=C(CSc1nnc(C2CC2)n1C1CC1)c1cc(F)ccc1F	.	.	.	.	.
CC1(C)CSC(C)(C)C(=O)N1	.	.	.	.	.
COC(=O)c1c(Sc2ccccc2)c2ccccc2n1C	.	61.3	.	.	.
COCc1cc(SC2CCCCC2)nc(C)n1	.	.	.	.	.
Nc1cccc2cc(S(=O)(=O)O)ccc12	62.4	61.6	.	.	.
COc1cccc2cc(-c3cc(=O)oc4ccc(OCC(C)=O)cc34)oc12	.	.	.	.	.
SMILES	DNMT1 block	Scp1 inh	LMPTP block	STEP inh	Rpn11 inh
Nc1nonc1-n1nnc(C(=O)N/N=C/c2ccc(Cl)cc2Cl)c1CN1CCCCC1	.	.	.	.	.
O=C(O)CC/C(=C/c1cccc(NC(=O)c2ccccc2Cl)c1)c1nc2ccccc2s1	.	.	.	.	.
Cc1cc(C)c(C)c(OCCn2ccnc2)c1	.	.	.	.	.
CCn1cc(C(=O)O)c(=O)c2cnc(N3CCN(C(=S)NC(=O)c4ccccc4)CC3)nc21	.	.	56	.	.
COC(=O)c1sc(N2C(=O)C(=O)/C(=C(/O)c3ccccc3)C2c2ccco2)nc1C (stereo unspecified)	.	.	.	.	.
CC(=O)OCC1=C(C(=O)O)N2C(=O)[C@@H](NC(=O)Cc3ccccc3)[C@H]2SC1	.	.	.	.	.
O=C(Nc1cccc(-c2nc3ccccc3s2)c1)c1cccs1	.	.	.	.	.
Cc1c(-c2ccc(Cl)cc2)oc(=O)c2c(N)n(-c3ccccc3)nc12	54.1	.	.	.	.
CCOC(=O)c1sc2nc(OCCN3CCOCC3)cc(C)c2c1N	/	/	56.8	/	/
CCn1cc(C(=O)O)c(=O)c2cc(F)c(N3CCN(C(=S)NC(=O)c4ccccc4C)CC3)cc21	.	.	64.2	.	.
COc1cc([C@H]2c3[nH]c4ccccc4c3C[C@H]3C(=O)N4[C@@H](c5cc(OC)c(OC)c(OC)c5)c5[nH]c6ccccc6c5C[C@H]4C(=O)N23)cc(OC)c1OC	52.0	.	.	.	.
O=C1/C(=C\c2cc(Cl)c(O)c(Cl)c2)SC(=S)N1Cc1ccccc1	59.4	.	.	.	/
O=C(N/N=C/c1cc(Br)cc([N+](=O)[O-])c1O)c1ccc(NC(=O)c2ccc(F)cc2)cc1	.	88.9	61.2	97.8	.
COc1ccc(CNC2CC(C)N(C)CC2C)cc1OC (stereo unspecified)	.	.	53	.	.
Nc1ncc2c(n1)CC(c1ccco1)CC2=O (stereo unspecified)	.	.	60.2	.	.
CCCC(=O)Nc1c(C(=O)OCC)[nH]c2ccccc12	.	.	.	.	.
CN(C)c1ccc(C(CNS(=O)(=O)c2ccc([N+](=O)[O-])cc2)N2CCCC2)cc1 (stereo unspecified)	.	.	.	.	.
CCn1cc(C(=O)O)c(=O)c2cc(F)c(N3CCN(C(=S)NC(=O)c4ccccc4Cl)CC3)cc21	.	.	63	.	.
